Measured values from ChEMBL document CHEMBL2311390, “Synthesis and preliminary evaluation of pharmacological properties of some piperazine derivatives of xanthone” (Bioorg Med Chem, 2013).
One block for each compound: values may come before it.

Key:
[1] = target: T1, Adrenergic receptor alpha-2 (Rattus norvegicus, UniProt P22086+P19328+P22909); assay: Displacement of [3H]clonidine from alpha2-adrenergic receptor in rat cerebral cortex by liquid scintillation counting; type: tissue-based
T1 sequence (P22086 whole entry): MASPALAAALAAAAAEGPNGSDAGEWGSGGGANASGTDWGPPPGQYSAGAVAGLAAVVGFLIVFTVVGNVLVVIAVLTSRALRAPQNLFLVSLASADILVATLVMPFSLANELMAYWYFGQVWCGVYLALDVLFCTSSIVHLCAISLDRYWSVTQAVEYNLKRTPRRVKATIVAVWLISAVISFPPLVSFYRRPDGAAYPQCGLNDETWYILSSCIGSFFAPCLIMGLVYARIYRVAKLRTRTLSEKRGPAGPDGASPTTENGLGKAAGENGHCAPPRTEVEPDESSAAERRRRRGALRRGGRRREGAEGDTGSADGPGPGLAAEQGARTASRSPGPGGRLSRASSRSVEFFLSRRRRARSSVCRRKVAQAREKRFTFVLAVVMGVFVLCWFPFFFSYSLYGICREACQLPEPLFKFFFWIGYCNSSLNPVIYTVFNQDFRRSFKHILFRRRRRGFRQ
T1 sequence (P19328 whole entry): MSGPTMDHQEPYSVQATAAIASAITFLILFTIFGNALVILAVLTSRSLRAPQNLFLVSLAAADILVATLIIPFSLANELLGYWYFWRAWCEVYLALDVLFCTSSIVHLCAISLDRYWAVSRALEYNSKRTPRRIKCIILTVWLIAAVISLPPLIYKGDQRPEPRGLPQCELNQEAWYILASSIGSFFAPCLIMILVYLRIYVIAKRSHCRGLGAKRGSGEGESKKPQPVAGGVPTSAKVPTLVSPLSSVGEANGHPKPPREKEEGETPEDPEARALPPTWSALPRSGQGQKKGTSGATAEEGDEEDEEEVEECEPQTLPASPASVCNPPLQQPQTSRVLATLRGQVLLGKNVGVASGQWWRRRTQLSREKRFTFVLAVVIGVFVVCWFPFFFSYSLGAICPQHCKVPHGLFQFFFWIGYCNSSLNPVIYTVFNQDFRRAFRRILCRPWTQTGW
T1 sequence (P22909 whole entry): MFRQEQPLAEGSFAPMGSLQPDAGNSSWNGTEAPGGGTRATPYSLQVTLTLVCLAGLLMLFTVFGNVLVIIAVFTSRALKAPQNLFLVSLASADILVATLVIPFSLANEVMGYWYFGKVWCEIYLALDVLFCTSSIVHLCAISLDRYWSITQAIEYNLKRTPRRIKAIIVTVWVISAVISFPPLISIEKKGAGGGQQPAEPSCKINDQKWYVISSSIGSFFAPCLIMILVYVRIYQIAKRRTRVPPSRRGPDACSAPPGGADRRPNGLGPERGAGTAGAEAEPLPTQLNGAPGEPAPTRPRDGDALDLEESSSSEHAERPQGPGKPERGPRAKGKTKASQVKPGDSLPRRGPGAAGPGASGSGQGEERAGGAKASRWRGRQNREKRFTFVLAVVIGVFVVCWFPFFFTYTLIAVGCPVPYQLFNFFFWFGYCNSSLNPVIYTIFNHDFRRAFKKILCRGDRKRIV
Procedure, shortened: (§1)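 Rat cerebral cortex was homogenised in ice-cold 50 mM Tris-HCl pH 7.6 and spun at 20,000 g for 20 min at 0–4 °C, then washed once. Radioligands: [3H]prazosin 0.2 nM for α1, [3H]clonidine 2 nM for α2, [3H]CGP-12177 0.2 nM for β1. Test compounds were run at 7–8 concentrations from 10^-11 to 10^-4 M. Nonspecific binding was defined with phentolamine (α1), clonidine (α2) or propranolol (β1). Counting was by liquid scintillation, in duplicate. Ki was derived by Cheng–Prusoff from 2–3 experiments.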

[2] = target: T2, Adrenergic receptor alpha-1 (Rattus norvegicus, UniProt P15823+P23944+P43140); assay: Displacement of [3H]-prazosin from alpha1-adrenergic receptor in rat cerebral cortex by liquid scintillation counting; type: tissue-based; procedure, shortened: as §1
T2 sequence (P15823 whole entry): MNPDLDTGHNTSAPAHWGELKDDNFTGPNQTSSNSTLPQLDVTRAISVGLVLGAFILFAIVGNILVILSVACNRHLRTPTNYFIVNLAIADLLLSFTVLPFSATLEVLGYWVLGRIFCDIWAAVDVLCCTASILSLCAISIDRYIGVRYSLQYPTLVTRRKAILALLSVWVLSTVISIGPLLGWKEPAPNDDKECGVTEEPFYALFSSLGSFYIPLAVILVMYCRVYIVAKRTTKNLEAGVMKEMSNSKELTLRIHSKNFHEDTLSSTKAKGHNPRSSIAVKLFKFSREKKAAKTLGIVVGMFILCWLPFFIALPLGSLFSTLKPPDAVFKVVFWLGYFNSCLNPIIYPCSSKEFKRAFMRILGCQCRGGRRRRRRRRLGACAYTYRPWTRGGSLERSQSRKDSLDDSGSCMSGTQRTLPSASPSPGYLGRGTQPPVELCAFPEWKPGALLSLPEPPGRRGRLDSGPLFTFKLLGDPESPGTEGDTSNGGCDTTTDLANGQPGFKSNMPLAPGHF
T2 sequence (P23944 whole entry): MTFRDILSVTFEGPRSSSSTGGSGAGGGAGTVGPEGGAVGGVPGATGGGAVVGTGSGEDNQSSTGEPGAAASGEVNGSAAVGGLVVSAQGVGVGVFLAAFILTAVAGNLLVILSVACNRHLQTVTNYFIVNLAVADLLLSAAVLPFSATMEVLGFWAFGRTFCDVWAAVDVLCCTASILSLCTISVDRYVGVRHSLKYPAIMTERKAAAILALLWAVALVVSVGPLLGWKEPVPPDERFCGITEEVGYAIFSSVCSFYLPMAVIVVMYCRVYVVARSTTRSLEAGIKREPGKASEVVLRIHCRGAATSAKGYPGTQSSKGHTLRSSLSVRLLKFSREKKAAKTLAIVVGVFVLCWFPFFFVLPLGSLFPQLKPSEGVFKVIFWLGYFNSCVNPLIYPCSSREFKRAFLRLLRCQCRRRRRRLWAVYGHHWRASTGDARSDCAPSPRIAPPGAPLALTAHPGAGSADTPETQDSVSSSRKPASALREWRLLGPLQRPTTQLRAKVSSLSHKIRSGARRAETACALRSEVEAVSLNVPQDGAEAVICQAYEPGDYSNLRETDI
T2 sequence (P43140 whole entry): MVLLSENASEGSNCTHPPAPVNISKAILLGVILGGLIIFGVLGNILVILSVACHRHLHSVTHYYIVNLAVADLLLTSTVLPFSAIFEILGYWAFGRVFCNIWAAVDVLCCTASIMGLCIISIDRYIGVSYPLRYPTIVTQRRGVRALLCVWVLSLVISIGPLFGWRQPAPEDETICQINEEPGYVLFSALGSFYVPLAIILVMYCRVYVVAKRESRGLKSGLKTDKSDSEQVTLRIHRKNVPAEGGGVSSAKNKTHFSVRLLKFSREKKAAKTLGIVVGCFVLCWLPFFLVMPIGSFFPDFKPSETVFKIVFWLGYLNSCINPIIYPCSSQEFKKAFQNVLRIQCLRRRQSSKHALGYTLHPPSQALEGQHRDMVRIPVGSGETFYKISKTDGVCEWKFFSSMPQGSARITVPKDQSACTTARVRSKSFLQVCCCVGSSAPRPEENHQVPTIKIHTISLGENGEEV

[3] = Displacement of [3H]CGP-12177 from beta1-adrenergic receptor in rat cerebral cortex by liquid scintillation counting; type: tissue-based; procedure, shortened: as §1
Rattus norvegicus [4] = assay: Cardiotoxicity in Wistar rat assessed as hear beats per min at 10 mg/kg, iv after 15 mins by ECG analysis; type: toxicity, organism-based; set-up: dose 10 mg/kg, route intravenous; settings: in vivo, 0.25 h
Procedure, shortened: (§2)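 Male normotensive Wistar rats, 170–350 g, six per group. Compound given iv at a constant volume of 1 mL/kg. ECG was recorded just before dosing and at 1, 5 and 15 min after. PQ, QRS and QT intervals and heart rate were read from the trace. Groups were compared by one-way ANOVA.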

Rattus norvegicus [5] = assay: Cardiotoxicity in Wistar rat assessed as QT interval at 10 mg/kg, iv after 15 mins by ECG analysis; type: toxicity, organism-based; set-up: dose 10 mg/kg, route intravenous; settings: in vivo, 0.25 h; procedure, shortened: as §2
Rattus norvegicus [6] = assay: Cardiotoxicity in Wistar rat assessed as QRS interval at 10 mg/kg, iv after 15 mins by ECG analysis; type: toxicity, organism-based; set-up: dose 10 mg/kg, route intravenous; settings: in vivo, 0.25 h; procedure, shortened: as §2
Rattus norvegicus [7] = assay: Cardiotoxicity in Wistar rat assessed as PQ interval at 10 mg/kg, iv after 15 mins by ECG analysis; type: toxicity, organism-based; set-up: dose 10 mg/kg, route intravenous; settings: in vivo, 0.25 h; procedure, shortened: as §2
Rattus norvegicus [8] = assay: Cardiotoxicity in Wistar rat assessed as hear beats per min at 10 mg/kg, iv after 10 mins by ECG analysis; type: toxicity, organism-based; set-up: dose 10 mg/kg, route intravenous; settings: in vivo
Rattus norvegicus [9] = assay: Cardiotoxicity in Wistar rat assessed as QT interval at 10 mg/kg, iv after 10 mins by ECG analysis; type: toxicity, organism-based; set-up: dose 10 mg/kg, route intravenous; settings: in vivo
Rattus norvegicus [10] = assay: Cardiotoxicity in Wistar rat assessed as QRS interval at 10 mg/kg, iv after 10 mins by ECG analysis; type: toxicity, organism-based; set-up: dose 10 mg/kg, route intravenous; settings: in vivo
Rattus norvegicus [11] = assay: Cardiotoxicity in Wistar rat assessed as PQ interval at 10 mg/kg, iv after 10 mins by ECG analysis; type: toxicity, organism-based; set-up: dose 10 mg/kg, route intravenous; settings: in vivo
Rattus norvegicus [12] = assay: Cardiotoxicity in Wistar rat assessed as hear beats per min at 10 mg/kg, iv after 5 mins by ECG analysis; type: toxicity, organism-based; set-up: dose 10 mg/kg, route intravenous; settings: in vivo; procedure, shortened: as §2
Rattus norvegicus [13] = assay: Cardiotoxicity in Wistar rat assessed as QT interval at 10 mg/kg, iv after 5 mins by ECG analysis; type: toxicity, organism-based; set-up: dose 10 mg/kg, route intravenous; settings: in vivo; procedure, shortened: as §2
Rattus norvegicus [14] = assay: Cardiotoxicity in Wistar rat assessed as QRS interval at 10 mg/kg, iv after 5 mins by ECG analysis; type: toxicity, organism-based; set-up: dose 10 mg/kg, route intravenous; settings: in vivo; procedure, shortened: as §2
Rattus norvegicus [15] = assay: Cardiotoxicity in Wistar rat assessed as PQ interval at 10 mg/kg, iv after 5 mins by ECG analysis; type: toxicity, organism-based; set-up: dose 10 mg/kg, route intravenous; settings: in vivo; procedure, shortened: as §2
Rattus norvegicus [16] = assay: Antiarrhythmic activity in iv dosed Wistar rat adrenaline-induced arrhythmia model assessed as reduction of heart-rhythm disturbance administered 15 mins adrenaline-challenge; type: functional; settings: 0.25 h
Procedure, shortened: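 Anaesthetised male Wistar rats (thiopental 75 mg/kg ip). Test compound iv at 1 mL/kg, given 15 min before adrenaline 20 µg/kg iv. Activity means no premature beats and inhibition of arrhythmia, judged against a control group. There were three dose groups of six rats. ED50 with confidence limits was calculated by the Litchfield–Wilcoxon method.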

Rattus norvegicus [17] = assay: Hypotensive activity in normotensive Wistar rat assessed as reduction of systolic blood pressure at 0.1 to 5 mg/kg, iv; type: functional, Artery; set-up: scale not given: the % may be the effect or the level left; settings: dose mg/kg 0.1-5
Procedure, shortened: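 Male normotensive Wistar rats were anaesthetised with thiopental 75 mg/kg ip. The right carotid artery was cannulated with heparinised saline for pressure recording. After 5 min of stabilisation, compound was injected into the tail vein at 1 mL/kg. Systolic and diastolic pressure were followed up to 60 min. Data are means ± SEM of 5–6 rats, analysed by one-way ANOVA.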

Ki [1]: 5.5 µM
Ki [2]: 0.082 µM
Ki [3]: 4.5 µM
Compound: COc1ccccc1N1CCN(CCCOc2cccc3c(=O)c4ccc(Cl)cc4oc23)CC1.Cl

Ki [2]: 1.1 µM
Ki [3]: 31.6 µM
Compound: COc1ccc(N2CCN(CCCOc3cccc4c(=O)c5ccccc5oc34)CC2)cc1.Cl
Activity (Rattus norvegicus [4]): 311.4 bpm
Activity (Rattus norvegicus [5]): 82.4 ms
Activity (Rattus norvegicus [6]): 24.2 ms
Activity (Rattus norvegicus [7]): 43.7 ms
Activity (Rattus norvegicus [8]): 317.4 bpm
Activity (Rattus norvegicus [9]): 80.2 ms
Activity (Rattus norvegicus [10]): 23.6 ms
Activity (Rattus norvegicus [11]): 43.7 ms
Activity (Rattus norvegicus [12]): 323 bpm
Activity (Rattus norvegicus [13]): 79.4 ms
Activity (Rattus norvegicus [14]): 22.8 ms
Activity (Rattus norvegicus [15]): 43.5 ms

Compound: COc1ccccc1OCCNCC(O)COc1cccc2[nH]c3ccccc3c12 (centres undefined) [CARVEDILOL]
ED50 (Rattus norvegicus [16]): 0.25 mg/kg

Compound: CC(C)NCC(O)COc1ccc2c(=O)c3ccccc3oc2c1 (centres undefined)
Activity (Rattus norvegicus [17]): 7%
